# Published values of several laboratories.
# Protocols differ between the studies behind these lines.
# Target: Calcium/calmodulin-dependent protein kinase type II subunit beta (CAMK2B, Homo sapiens, UniProt Q13554)
Compound,test,conditions,remaining binding
c1cnn2ncc(-c3ccnc(N4CCC45COC5)n3)c2c1,binding,1 µM,66%
COc1ncc2cc3ccccc3nc2c1C#N,"cell-free assay, competition with immobilised ligand",5 µM,87%
O=C(c1ccc(Nc2ncc(Cl)c(-c3cc4ccccc4s3)n2)cc1)N1CCC(N2CCCC2)CC1,"binding, competition with immobilised ligand",1 µM,83%
CS(=O)(=O)NCC[C@H](NC(=O)c1cncc2c1cnn2-c1ccc(F)cc1)c1ccnc(S(C)(=O)=O)c1,"cell-free assay, competition with immobilised ligand",1 µM,100%
COc1cnc(Nc2cccc(S(N)(=O)=O)c2)nc1N1CCN(c2ccccc2)CC1,"binding, competition with immobilised ligand",1 µM,83%
C[C@@H]1CCN(c2nccc(-c3cnn4ncccc34)n2)C1,binding,1 µM,78%
C=CC(=O)N1CCC(C(=O)NCC(=O)N2CCN(c3nc(-c4cnc(N)nc4C(F)F)nc(N4CCOCC4)n3)CC2)CC1,"binding, competition with immobilised ligand",1 µM,100%
CO[C@H]1CC[C@H](CNc2ccc(S(=O)(=O)NC(=O)c3ccc(N4CCN(CC5=C(c6ccc(Cl)cc6)CC(C)(C)CC5)CC4)cc3Oc3cnc4[nH]ccc4c3)cc2[N+](=O)[O-])CC1,"cell-free assay, competition with immobilised ligand",1 µM,80%
CN(C)c1ncc(F)c(-c2cnn3ncccc23)n1,binding,1 µM,65%
CNC(=O)[C@@H]1CC[C@@H](n2c(-c3ccc4cnccc4c3)nc3ccc(C(=O)NCc4cccc(C(N)=O)c4)cc32)C1,"binding, competition with immobilised ligand",1 µM,100%
N[C@@H]1CCN(c2nccc(-c3cnn4ncccc34)n2)C1,binding,1 µM,100%
C[C@H](NC(=O)c1cnc2n1[C@](C)(Cc1ccc(C#N)cc1)C(=O)N2c1cc(Cl)c(F)c(Cl)c1)C(=O)NC1(c2ccccn2)CC1,"cell-free assay, competition with immobilised ligand",1 µM,100%
O=C(c1ccc(Nc2nccc(-c3cc4ccccc4s3)n2)cc1)N1CCC(N2CCCC2)CC1,"binding, competition with immobilised ligand",1 µM,100%
FC(F)(F)c1ccc2c(c1)nc(-c1cccnc1)n2C1CC1,"cell-free assay, competition with immobilised ligand",1 µM,100%
CN(C)c1nccc(-c2cnn3ncccc23)n1,binding,1 µM,65%
O=C(Nc1c[nH]nc1C(=O)NC1CCNCC1)c1cc(F)cc(F)c1,"binding, competition with immobilised ligand",1 µM,100%
F[C@@H]1CCN(c2nccc(-c3cnn4ncccc34)n2)C1,binding,1 µM,100%
c1ccc(N2CCN(Cc3nc4ccccc4[nH]3)CC2)nc1,"cell-free assay, competition with immobilised ligand",1 µM,100%
CCN1CCN(Cc2ccc(C(=O)Nc3ccc(C)c(Oc4ccc5c(c4)CC(=O)N5)c3)cc2C(F)(F)F)CC1,"binding, competition with immobilised ligand",1 µM,100%
Cc1cc(NC(=O)c2cccc(S(F)(F)(F)(F)F)c2)cc(-n2ccn3nc(-c4cccnc4)cc23)c1,"cell-free assay, competition with immobilised ligand",1 µM,100%
O=C(c1ccc(Nc2ncc(Cl)c(-c3ccc(Cl)s3)n2)cc1)N1CCC(N2CCCC2)CC1,"binding, competition with immobilised ligand",1 µM,87%
